Assay results from the EternaBench riboswitch data.

System: MS2 coat protein
Test: apparent Kd, MS2 coat protein; higher = weaker binding; RNA-MaP array; tryptophan 2.4 mM where present
Summary of the method: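 Stalled E. coli RNA polymerase produced the designs on Illumina sequencing-chip clusters. SNAP-549-labelled MS2 coat protein was added from 0.7 or 1.5 nM, doubling to 3 µM, without and then with constant ligand, in 100 mM Tris-HCl pH 7.5, 80 mM KCl, 4 mM MgCl2, BSA, DTT, yeast tRNA and Tween-20. The apparent Kd is the median of filtered per-cluster fits of green signal normalised to red-channel RNA signal and control-cluster median Fmax.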

[1] = designed as: OFF switch for tryptophan, no ligand
[2] = ligand present: tryptophan, designed as: OFF switch for tryptophan
[3] = designed as: ON switch for tryptophan, no ligand
[4] = ligand present: tryptophan, designed as: ON switch for tryptophan

Question: For “ACUACGAAGACGGCCGCCACUGAUAUUCGUAGAUCCAUCAAUACAUGAGGAUCACCCAUGUAUAUCAGGACCGGGUCAAGAUGGU”, which “apparent Kd” value [1] is on record?
Answer: 22.6 nM

Question: What about the “apparent Kd” value [2] of the same sequence?
Answer: 47.2 nM

Question: Which results are given for “GACGAUAUGAUACGUCAGCAAUCCUCGAAACGAGGACCGGUACGGCCGCCACUCGAGUGAUACACAUGAGGAUCACCCAUGUACC”?
Answer: apparent Kd [1]: 39.3 nM; apparent Kd [2]: 53.2 nM

Question: For “GGAUAGGACACGGCCGCCACUGCCUAGGAUACUAGAAACAUUUCCUCACAUGAGGAUCACCCAUGUAGGACCGGGUGUCCUAUCG”, which “apparent Kd” value [1] is on record?
Answer: 134 nM

Question: What about the “apparent Kd” value [2] of the same sequence?
Answer: 267 nM

Question: “AAUGGCCGUACCGGAAGGGUGAUCCUCAAACGAGGACCGGUACGGCCGCCACUCGAUAACAUGAGGAUCACCCAUGUAAUACAUA” was tested. Which “apparent Kd” value [1] did it give?
Answer: 366 nM

Question: And the “apparent Kd” value [2]?
Answer: 318 nM

Question: “GUUAUAUACUCGGCCGCCACUGAGAGAGUCAUGUAAACAUGAGGAUCACCCAUGUAAUAUAUAUACAGGACCGGGAGUAUGGUAA” was tested. Which “apparent Kd” value [1] did it give?
Answer: 14.3 nM

Question: What about the “apparent Kd” value [2] of the same sequence?
Answer: 13.5 nM

Question: What does the source list for “GUCCAAAGGUCGGCCGCCACUGUAGGAUGUGUUCUUUCACAUGAGGAUCACCCAUGUUGUUAUUAUAGGACCGGGAUUGUAGGAC”?
Answer: apparent Kd [1]: 20.5 nM; apparent Kd [2]: 18.5 nM

Question: “AUCAUAAUAGACUCGUUUGAUUAUAUGGAACGAGGACCGGUACGGCCGCCACUCGUGAUUUACAUGAGGAUCACCCAUGUUAGCA” was tested. Which “apparent Kd” value [1] did it give?
Answer: 15.7 nM

Question: What about the “apparent Kd” value [2] of the same sequence?
Answer: 13.9 nM

Question: Which “apparent Kd” value [3] does the source give for “GCAUCCUAGUCGGCCGCCACUGGUAUCAACACCUUCACCCGUGUGCACAUGAGGAUCACCCAUGUUAGGACCGGGACUAGGAUGC” here?
Answer: 8.4 nM

Question: And the “apparent Kd” value [4]?
Answer: 8.5 nM

Question: Which results are given for “AAUGAGUGGUGGUCAAGUGAUCCUCAUGAACGAGGACCGGUACGGCCGCCACUCGAUAACAUGAGGAUCACCCAUGUAAUAAUAA”?
Answer: apparent Kd [1]: 16.5 nM; apparent Kd [2]: 14.8 nM

Question: How did the “apparent Kd” value [1] turn out when “GGAAAAGAAAGAAAAGAAAUCCCUCCCUCCCGAGGACCGGUACGGCCGCCACUCGCCCUCCCUCCCACAUGAGGAUCACCCAUGU” was run?
Answer: 23.5 nM

Question: What about the “apparent Kd” value [2] of the same sequence?
Answer: 23.4 nM

Question: “ACAUUGCGCUCGGCCGCCACUGGCUAUAGAUUUAUAGCAUUAAUGAACAUGAGGAUCACCCAUGUCAGGACCGGGAGCGAACCAU” was tested. Which “apparent Kd” value [3] did it give?
Answer: 12.7 nM

Question: And the “apparent Kd” value [4]?
Answer: 14.5 nM

Question: Which “apparent Kd” value [1] does the source give for “AGUAAUAAUAUAAAUAAUAUUAGGUCAUGGCGAGGACCGGUACGGCCGCCACUCGGUUACAUGAGGAUCACCCAUGUCCCGCUUA” here?
Answer: 30.5 nM

Question: What about the “apparent Kd” value [2] of the same sequence?
Answer: 34.6 nM

Question: “UCGGGCAGAGCGGCCGCCACUGUAUGGCGUGCGGAUGACGGAACAUGAGGAUCACCCAUGUUGUUUAGGACCGGGCUUGCCGCGA” was tested. Which “apparent Kd” value [1] did it give?
Answer: 11.2 nM

Question: And the “apparent Kd” value [2]?
Answer: 13.2 nM

Question: “CUUGACAUGAGGAUCACCCAUGUUGGUAAACGAGGACCGGUACGGCCGCCACUCGGUUACGUGUAGUACCGGUAAGAUCCAGGGU” was tested. Which “apparent Kd” value [3] did it give?
Answer: 29.3 nM

Question: And the “apparent Kd” value [4]?
Answer: 27.1 nM

Question: “ACAUGAGGAUCACCCAUGUGCAUCACCCGACGAGGACCGGUACGGCCGCCACUCGGGUAUAUAUUUGCAUCGGGUGAUUUUACGU” was tested. Which “apparent Kd” value [3] did it give?
Answer: 19.6 nM

Question: What about the “apparent Kd” value [4] of the same sequence?
Answer: 14.9 nM

Question: Which results are given for “AUAAUAAUCCUCAUGUAAGGUCCUCGAUAACGAGGACCGGUACGGCCGCCACUCGAACAUGAGGAUCACCCAUGUACGAGGACCA”?
Answer: apparent Kd [3]: 42.5 nM; apparent Kd [4]: 32.6 nM

Question: “UACUUGCUGACGGCCGCCACUAGAACAUGAGGAUCACCCAUGUAGGUCCUAGAUUCCUCAUGAACUAGGACCGGGUCAGCAAGAU” was tested. Which “apparent Kd” value [1] did it give?
Answer: 52.6 nM

Question: And the “apparent Kd” value [2]?
Answer: 12.4 nM

Question: Which results are given for “UACUUGCUGACGGCCGCCACUAGAACAUGAGGAUCACCCAUGUAUGGCGGCCGUCAUGGGUGGACUAGGACCGGGUCAGCAAGAU”?
Answer: apparent Kd [1]: 9.84 nM; apparent Kd [2]: 13.6 nM

Question: For “UAUAUAUAUCACUAACUGUUGUGGACGUCUCGAGGACCGGUACGGCCGCCACUCGGGCGGCCUCACAUGAGGAUCACCCAUGUCC”, which “apparent Kd” value [1] is on record?
Answer: 125 nM

Question: What about the “apparent Kd” value [2] of the same sequence?
Answer: 110 nM

Question: For “UUCUUUAAGUCGGCCGCCACUGAAACAUGAGGAUCACCCAUGUAUAUUUGUGUAAAGGUGGAUUACAGGACCGGGACUAUAGUAA”, which “apparent Kd” value [1] is on record?
Answer: 12 nM

Question: What about the “apparent Kd” value [2] of the same sequence?
Answer: 12 nM

Question: How did the “apparent Kd” value [1] turn out when “UCGCCCGGGUCGGCCGCCACUGCGGUGAUGUGACAUGAGGAUCACCCAUGUUGUCAUGUGGCACAUAGGACCGGGACCCGGGCGA” was run?
Answer: 30.5 nM

Question: What about the “apparent Kd” value [2] of the same sequence?
Answer: 29.9 nM

Question: Which results are given for “GCGACCCUGAGAUCCUACGUAACGUGAACACGAGGACCGGUACGGCCGCCACUCGAGAGAACAUGAGGAUCACCCAUGUCUGAGC”?
Answer: apparent Kd [1]: 32.9 nM; apparent Kd [2]: 88.5 nM

Question: How did the “apparent Kd” value [1] turn out when “AUAUAUACAUGAGGAUCACCCAUGUUAUUACGAGGACCGGUACGGCCGCCACUCGAUAGAGUAGAAGUAAAUUGUAAUUCAUGUU” was run?
Answer: 12.4 nM

Question: And the “apparent Kd” value [2]?
Answer: 12.6 nM

Question: For “GGAUAGGACACGGCCGCCACUGCGGCUAGAUACUAGCACAUUUCCUCACAUGAGGAUCACCCAUGUAGGACCGGGUGUCCUAUCG”, which “apparent Kd” value [1] is on record?
Answer: 95.7 nM

Question: What about the “apparent Kd” value [2] of the same sequence?
Answer: 132 nM

Question: Which results are given for “AGCACGGUGAUGGUAGCCGGACGCUAGGUACGAGGACCGGUACGGCCGCCACUCGAAGUCCUACGACAUGAGGAUCACCCAUGUA”?
Answer: apparent Kd [3]: 53.5 nM; apparent Kd [4]: 40.5 nM

Question: With “AGUUCCAGGUCGGCCGCCACUGGCAUGGCCGGUCCUCGGACUUACAUGAGGAUCACCCAUGUGAACAGGACCGGGACCGCAUGGG” as the sequence, how does the “apparent Kd” value [1] read?
Answer: 38.3 nM

Question: What about the “apparent Kd” value [2] of the same sequence?
Answer: 48.2 nM

Question: Which results are given for “ACAUGAGGAUCACCCAUGUGUGUAAGUCCUCGAGGACCGGUACGGCCGCCACUCGAACGAGUGUAACAUACUUGUUACAAGUAUG”?
Answer: apparent Kd [3]: 24 nM; apparent Kd [4]: 24.4 nM

Question: How did the “apparent Kd” value [1] turn out when “AGCACUGUGGCGGCCGCCACUACAUAUAGGGUGGUCAGGCCCAUAAUACAUGAGGAUCACCCAUGUAGGACCGGGCCUCAGUGCA” was run?
Answer: 15 nM

Question: And the “apparent Kd” value [2]?
Answer: 14.8 nM

Question: Which results are given for “ACAUGAGGAUCACCCAUGUUUGAUGUUCCUCGAGGACCGGUACGGCCGCCACUCGAACGAGUGGCGCGCGAGCGCGCGCUCGCGC”?
Answer: apparent Kd [3]: 12.2 nM; apparent Kd [4]: 12.7 nM

Question: With “CUACAUUUGUAGAAACCGGUCAACAUUAUUCGAGGACCGGUACGGCCGCCACUCGUAUAUUUUUAUACAUGAGGAUCACCCAUGU” as the sequence, how does the “apparent Kd” value [3] read?
Answer: 12 nM

Question: What about the “apparent Kd” value [4] of the same sequence?
Answer: 11.4 nM
